Experimental data reported in ChEMBL document CHEMBL1137506, “Novel orally active, dibenzazepinone-based gamma-secretase inhibitors” (Bioorg Med Chem Lett, 2007).

Columns and labels:
[1] = target: Gamma-secretase; experiment: Inhibition of human gamma secretase assessed as amyloid-beta40 peptide production […] by ELISA; assay type: cell-based; details: hek293
Method in brief: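 Cell-free assay. Membrane fractions from HEK293 cells carrying γ-secretase activity are incubated with a recombinant APP C-terminal fragment as substrate. The Aβ40 peptide produced is quantified by ELISA, and IC50 is derived from it.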

[2] = target: Gamma-secretase; experiment: Inhibition of human gamma secretase in HEK293 cells by reporter gene assay; assay type: cell-based
Method in brief: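 Cellular reporter assay in HEK293 cells. The γ-secretase substrate is a Notch 1 construct fused to a Gal4/VP16 transcription factor, which drives a firefly luciferase reporter gene. IC50 is taken from inhibition of the luciferase signal.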

[3] = tested on: Mus musculus; experiment: Increase of CTF-APP ratio in po dosed transgenic mouse AD model after 2 days; assay type: functional
[4] = Ratio of drug level in brain to plasma in mouse; assay type: ADME
[5] = Maximal achievable bioavailability in rat liver microsomes; assay type: ADME, Microsome; details: read-out: Max Achievable Bioavailability
[6] = Maximal achievable bioavailability in human liver microsomes; assay type: ADME, Microsome; details: read-out: Max Achievable Bioavailability
Method in brief: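 Maximal achievable bioavailability is estimated from compound incubations with liver microsomes of the stated species.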

[7] = Oral bioavailability in mouse at 7.8 mg/kg, po; assay type: ADME, organism-based; details: in vivo
Method in brief: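 Oral bioavailability (F) in mice after a 7.8 mg/kg oral dose.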

[8] = Clearance in mouse; assay type: ADME, organism-based; details: in vivo
[9] = Solubility of compound; assay type: physicochemical

| IC50 [1] | IC50 [2] | Fh [5] | Fh [6] | SMILES | other results |
| --- | --- | --- | --- | --- | --- |
| 3000 nM | 3300 nM |  |  | CCOCCNC(=O)C(C)C(=O)NC1C(=O)N(C)c2ccccc2-c2ccccc21 (centres undefined) |  |
| 8.6 nM | 1.7 nM | 70% | 72% | C[C@H](OC(=O)NCC(F)(F)C(F)(F)F)C(=O)N[C@@H]1C(=O)N(C)c2ccccc2-c2ccccc21 | MED [3]: 3 mg/kg; Kp [4]: 0.5; bioavailability [7]: 23%; clearance [8]: 32 mL/min/kg |
| 2 nM | 1.6 nM |  |  | C[C@@H](C(=O)NCc1cc(F)cc(F)c1)C(=O)N[C@@H]1C(=O)N(C)c2ccccc2-c2ccccc21 |  |
| 20 nM | 42 nM | 37% | 55% | CC(C(=O)NCC(F)(F)F)C(=O)NC1C(=O)N(C)c2ccccc2-c2ccccc21 (centres undefined) |  |
| 37 nM | 24 nM |  |  | CC(C(=O)NCCC(F)(F)F)C(=O)NC1C(=O)N(C)c2ccccc2-c2ccccc21 (centres undefined) |  |
|  | 2 nM |  |  | CC(OC(=O)NCC(F)(F)C(F)(F)F)C(=O)N[C@@H]1C(=O)N(C)c2ccccc2-c2ccccc21 (some centres undefined) |  |
| 22000 nM | > 25000 nM |  |  | CC(C(=O)NC(CO)c1ccccc1)C(=O)NC1C(=O)N(C)c2ccccc2-c2ccccc21 (centres undefined) |  |
| 2700 nM | 1500 nM |  |  | C[C@H](OC(=O)Nc1ccccc1)C(=O)NC1C(=O)N(C)c2ccccc2-c2ccccc21 (some centres undefined) |  |
| 8.7 nM | 7.1 nM |  |  | C[C@H](C(=O)NCc1cc(F)cc(F)c1)C(=O)N[C@@H]1C(=O)N(C)c2ccccc2-c2ccccc21 |  |
| 5700 nM | 6300 nM |  |  | CC(C(=O)NC(C)c1ccccc1)C(=O)NC1C(=O)N(C)c2ccccc2-c2ccccc21 (centres undefined) |  |
| 22 nM | 10 nM | 9% | 10% | CC(C(=O)NCc1cc(F)cc(F)c1)C(=O)NC1C(=O)N(C)c2ccccc2-c2ccccc21 (centres undefined) |  |
|  |  |  |  | C[C@H](NC(=O)[C@@H](O)c1cc(F)cc(F)c1)C(=O)N[C@@H]1C(=O)N(C)c2ccccc2-c2ccccc21 | MED [3]: 20 mg/kg |
| 15 nM | 75 nM |  |  | CC(C(=O)NCc1ccccc1)C(=O)NC1C(=O)N(C)c2ccccc2-c2ccccc21 (centres undefined) |  |
| 90 nM | 210 nM | 12% | 18% | CC(C(=O)NCC1CC1)C(=O)NC1C(=O)N(C)c2ccccc2-c2ccccc21 (centres undefined) |  |
| 12000 nM | 14000 nM |  |  | CC(C(=O)NC1CCc2ccccc21)C(=O)NC1C(=O)N(C)c2ccccc2-c2ccccc21 (centres undefined) |  |
| > 20000 nM | > 20000 nM | 9% | 14% | CC(C(=O)NC1C(=O)N(C)c2ccccc2-c2ccccc21)C(=O)NC(C)(C)c1ccccc1 (centres undefined) |  |
| 5300 nM | > 25000 nM |  |  | CC(C(N)=O)C(=O)NC1C(=O)N(C)c2ccccc2-c2ccccc21 (centres undefined) |  |
| 3.1 nM | 8.8 nM |  |  | CC(C(=O)NCc1cc(F)cc(F)c1)C(=O)N[C@@H]1C(=O)N(C)c2ccccc2-c2ccccc21 (mixture of isomers) |  |
| 620 nM | 580 nM |  |  | CC(C(=O)NCc1cc(F)cc(F)c1)C(=O)N[C@H]1C(=O)N(C)c2ccccc2-c2ccccc21 (mixture of isomers) |  |
| 3 nM | 1.7 nM | 38% | 55% | CC(C(=O)NCC(F)(F)C(F)(F)F)C(=O)N[C@@H]1C(=O)N(C)c2ccccc2-c2ccccc21 (mixture of isomers) | MED [3]: 3 mg/kg; Kp [4]: 0.5; bioavailability [7]: 21%; clearance [8]: 53 mL/min/kg; Solubility [9]: 28 g/L |
